From ChEMBL document CHEMBL1649314, “Experimental murine scedosporiosis: histopathology and azole treatment” (2010) come the findings set out here.

≈ marks a conversion by molar mass, not a printed value. Calls of active or inactive are those of the source.

In assay [1] the test system is Scedosporium apiospermum. The experiment in a line: Antifungal activity against Scedosporium apiospermum IHEM 14464 by broth dilution method. The assay is classed as functional. On the technique in general: In broth dilution the organism is exposed to a series of concentrations in liquid medium.
Assay [2] is described as follows: Antifungal activity against Scedosporium aurantiacum IHEM 15458 infected in immunosuppressed OF1 mouse assessed as prolonged survival of mouse at 1.5 mg/kg/day, ip administered 24 hrs postinfection for 10 days measured after 20 days. The assay is classed as functional, organism-based. Summed up: (§1)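 Male OF1 mice immunosuppressed 1 day before infection with cyclophosphamide 200 mg/kg i.p. plus 5-fluorouracil 150 mg/kg i.v. Infection: 1 × 10^4 CFU of PDA-grown conidia in 0.2 ml saline via lateral tail vein. Treatment 1.5 mg/kg/day i.p., started 24 h post-challenge, given for 10 days; 10 mice/group; checked daily to day 20. Kaplan-Meier mean survival, log rank test.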

For assay [3], the system named is Scedosporium aurantiacum. The experiment in a line: Antifungal activity against Scedosporium aurantiacum IHEM 15458 infected in immunosuppressed OF1 mouse assessed as reduction in kidney fungal burden at 1.5 mg/kg/day, ip administered 24 hrs postinfection measured on day 4 postinfection.
Assay [4] in a line: Antifungal activity against Scedosporium aurantiacum CBS 116910 by broth dilution method. The assay is classed as functional.
Assay [5] relates to Scedosporium boydii. The experiment in a line: Antifungal activity against Scedosporium boydii FMR 8627 by broth dilution method. It counts as functional.
For assay [6], the system named is Scedosporium boydii. In words: Antifungal activity against Scedosporium boydii FMR 6694 infected in immunosuppressed OF1 mouse assessed as prolonged survival of mouse of mouse at 1.5 mg/kg/day, ip administered 24 hrs postinfection for 10 days measured after 20 days. The assay is classed as functional, organism-based. The procedure, abridged:
as §1

The subject of assay [7] is Scedosporium aurantiacum. The experiment in a line: Antifungal activity against Scedosporium aurantiacum CBS 116910 infected in immunosuppressed OF1 mouse assessed as reduction in kidney fungal burden at 1.5 mg/kg/day, ip administered 24 hrs postinfection for 10 days measured after 20 days. It counts as functional, organism-based.
Assay [8] relates to Scedosporium boydii. In words: Antifungal activity against Scedosporium boydii FMR 6694 infected in immunosuppressed OF1 mouse assessed as reduction in kidney fungal burden at 1.5 mg/kg/day, ip administered 24 hrs postinfection for 10 days measured after 20 days. The assay is classed as functional, organism-based.
Assay [9] in a line: Antifungal activity against Scedosporium aurantiacum IHEM 15458 by broth dilution method. It counts as functional.
Assay [10] has as its system Scedosporium boydii. In words: Antifungal activity against Scedosporium boydii FMR 8627 infected in immunosuppressed OF1 mouse assessed as prolonged survival of mouse at 1.5 mg/kg/day, ip administered 24 hrs postinfection for 10 days measured after 20 days. The assay is classed as functional, organism-based. The procedure, abridged: as §1
The subject of assay [11] is Scedosporium boydii. In words: Antifungal activity against Scedosporium boydii FMR 8627 infected in immunosuppressed OF1 mouse assessed as reduction in kidney fungal burden at 1.5 mg/kg/day, ip administered 24 hrs postinfection for 10 days measured after 20 days. The assay is classed as functional, organism-based.
Assay [12] deals with Scedosporium apiospermum. In words: Antifungal activity against Scedosporium apiospermum CBS 117407 infected in immunosuppressed OF1 mouse assessed as prolonged survival of mouse at 1.5 mg/kg/day, ip administered 24 hrs postinfection for 10 days measured after 20 days. The assay is classed as functional, organism-based. The procedure, abridged: as §1
Assay [13] in a line: Antifungal activity against Scedosporium aurantiacum CBS 116910 infected in immunosuppressed OF1 mouse assessed as prolonged survival of mouse at 1.5 mg/kg/day, ip administered 24 hrs postinfection for 10 days measured after 20 days. The assay is classed as functional, organism-based. The procedure, abridged:
as §1

The test system of assay [14] is Scedosporium apiospermum. In words: Antifungal activity against Scedosporium apiospermum IHEM 14464 infected in immunosuppressed OF1 mouse assessed as prolonged survival of mouse at 1.5 mg/kg/day, ip administered 24 hrs postinfection for 10 days measured after 20 days. The assay is classed as functional, organism-based. Summed up:
as §1

Assay [15] concerns Scedosporium boydii. In words: Antifungal activity against Scedosporium boydii FMR 6694 by broth dilution method. The assay is classed as functional.
The test system of assay [16] is Scedosporium apiospermum. In words: Antifungal activity against Scedosporium apiospermum IHEM 14464 infected in immunosuppressed OF1 mouse assessed as reduction in kidney fungal burden at 1.5 mg/kg/day, ip administered 24 hrs postinfection for 10 days measured after 20 days. The assay is classed as functional, organism-based.
In assay [17] the test system is Scedosporium apiospermum. The experiment in a line: Antifungal activity against Scedosporium apiospermum CBS 117407 by broth dilution method. It counts as functional.
Assay [18] has as its system Scedosporium apiospermum. In words: Antifungal activity against Scedosporium apiospermum CBS 117407 infected in immunosuppressed OF1 mouse assessed as reduction in kidney fungal burden at 1.5 mg/kg/day, ip administered 24 hrs postinfection for 10 days measured after 20 days. The assay is classed as functional, organism-based.

Regarding `C[C@@H]1[C@H](O)[C@@H](C)/C=C/C=C/C=C/C=C/C=C/C=C/C=C/[C@H](O[C@@H]2O[C@H](C)[C@@H](O)[C@H](N)[C@@H]2O)C[C@@H]2O[C@](O)(C[C@@H](O)C[C@@H](O)[C@H](O)CC[C@@H](O)C[C@@H](O)CC(=O)O[C@H]1C)C[C@H](O)[C@H]2C(=O)O` [AMPHOTERICIN B], the minimal inhibitory concentration (MIC) (usually the smallest concentration in the dilution series that meets the test's criterion for growth inhibition) was found to be 32 µg/mL (≈ 34.6 µM) in the assay on Scedosporium apiospermum [1]; 32 µg/mL (≈ 34.6 µM) in assay [4]; 8 µg/mL (≈ 8.66 µM) against Scedosporium boydii [5]; 32 µg/mL (≈ 34.6 µM) in assay [9]; 32 µg/mL (≈ 34.6 µM) in the assay on Scedosporium boydii [15]; 8 µg/mL (≈ 8.66 µM) with Scedosporium apiospermum [17]. Further, the result (in assay [2]; with Scedosporium aurantiacum [3]; in the assay on Scedosporium boydii [6]; with Scedosporium aurantiacum [7]; in the assay with Scedosporium boydii [8]; with Scedosporium boydii [10]) was inactive. The outcome (in the assay on Scedosporium boydii [11]; in the assay on Scedosporium apiospermum [12]; in assay [13]; in the assay with Scedosporium apiospermum [14]; with Scedosporium apiospermum [16]; in the assay on Scedosporium apiospermum [18]) was inactive.
